Results reported in ChEMBL document CHEMBL3399918, “In vitro radical scavenging and cytotoxic activities of novel hybrid selenocarbamates” (Bioorg Med Chem, 2015).

Tests used:
MCF7 = test: Cytotoxicity against human MCF7 cells after 72 hrs by MTT assay; format: functional; details: MCF7, 72 h; for CC50: read-out: LC50 (the source's name)
Summary of the method: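 MCF-7 cells grown in EMEM with 10% foetal calf serum, 2 mM L-glutamine, 100 units/mL penicillin, 100 µg/mL streptomycin. Exposed to five concentrations between 0.01 and 100 μM for 72 h, 37 °C, humidified 5% CO2; MTT read-out. GI50, TGI, LC50 relative to untreated controls; ≥3 independent experiments in quadruplicate.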

HT-29 = test: Cytotoxicity against human HT-29 cells after 72 hrs by MTT assay; format: functional; details: HT-29, 72 h
Summary of the method: (§1)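 CCRF-CEM, HT-29, PC-3 and HTB-54 cells grown in RPMI 1640 with 10% foetal calf serum, 2 mM L-glutamine, penicillin/streptomycin, 10 mM HEPES (pH 7.4). Five concentrations, 0.01–100 μM, 72 h at 37 °C, 5% CO2; MTT read-out. GI50, TGI and LC50 versus untreated controls; at least 3 independent experiments in quadruplicate.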

CCRF-CEM = test: Cytotoxicity against human CCRF-CEM cells after 72 hrs by MTT assay; format: functional; summary of the method: as §1
[1] = Cytotoxicity against human PC3 cells after 72 hrs by MTT assay; format: functional; details: PC-3, 72 h; summary of the method: as §1
[2] = Cytotoxicity against human HTB-54 cells after 72 hrs by MTT assay; format: functional; details: HTB-54, 72 h; for CC50: read-out: LC50 (the source's name); summary of the method: as §1
[3] = Cytotoxicity against human 184B5 cells after 72 hrs by MTT assay; format: cell-based; details: for GI50 at 72 h: 184B5 cells; for LC50 / TGI: 184b5, 72 h
Summary of the method: (§2)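 Non-malignant lines: 184B5 (normal breast) in Hams F-12/DMEM (50:50) with published supplements; BEAS-2B (bronchial epithelium) in Hams F-12/DMEM (50:50) with 10% foetal calf serum, 2 mM L-glutamine, penicillin/streptomycin. Compounds at five concentrations, 0.01–100 μM, 72 h, 37 °C, 5% CO2; MTT read-out. GI50, TGI, LC50 relative to untreated controls; ≥3 independent experiments in quadruplicate.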

[4] = Cytotoxicity against human BEAS2B cells after 72 hrs by MTT assay; format: cell-based, BEAS-2B; details: for GI50 at 72 h: BEAS2B cells; for LC50 / TGI: beas-2b, 72 h; summary of the method: as §2
[5] = Antioxidant activity assessed as DPPH radical scavenging activity at 0.5 mg/ml after 180 mins; format: physicochemical; details: 3 h
Summary of the method: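 Compounds in absolute ethanol, serially diluted from 1 mg/mL, mixed 1:1 with […] in ethanol. Final range 0.016–0.5 mg/mL, 6 concentrations. Incubated at 37 °C in the dark, with decolourisation followed at 517 nm at several time intervals. % scavenged = (A vehicle control − A sample)/A control × 100. Quadruplicate; mean ± SD.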

[6] = Antioxidant activity assessed as ABTS radical scavenging activity at 0.1 mg/ml after 6 mins; format: physicochemical; details: 0.1 h
Summary of the method: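 Diluted with 50% ethanol to A741 0.700 ± 0.02. A741 decrease read after 6 min against a 50% ethanol blank. % scavenged relative to a vehicle-plus-radical control. Quadruplicate.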

[7] = Antioxidant activity assessed as ABTS radical scavenging activity by measuring Trolox equivalent antioxidant capacity after 6 mins; format: physicochemical; details: 0.1 h
Summary of the method: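 ABTS dissolved in deionized water at 1 mg/mL, oxidised to radical cation with potassium persulfate (2.45 mM final), kept overnight at room temperature in dark, then diluted with 50% ethanol to A741 = 0.700 ± 0.02. Compound (1 mg/mL ethanol stock) added 1:10 (0.1 mg/mL); A741 decrease read after 6 min against 50% ethanol blank. Trolox positive control; quadruplicate; TEAC from calibration curve.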

| Compound | GI50 (MCF7) [µM] | TGI (MCF7) [µM] | CC50 (MCF7) [µM] | GI50 (HT-29) [µM] | LC50 (HT-29) [µM] | TGI (HT-29) [µM] | GI50 (CCRF-CEM) [µM] | LC50 (CCRF-CEM) [µM] | TGI (CCRF-CEM) [µM] | GI50 [1] [µM] | LC50 (concentration causing 50% net cell kill) [1] [µM] | TGI [1] [µM] | GI50 [2] [µM] | TGI [2] [µM] | CC50 [2] [µM] | GI50 at 72 h [3] [µM] | LC50 [3] [µM] | TGI [3] [µM] | GI50 at 72 h [4] [µM] | LC50 [4] [µM] | other results |
| --- | --- | --- | --- | --- | --- | --- | --- | --- | --- | --- | --- | --- | --- | --- | --- | --- | --- | --- | --- | --- | --- |
| O=C(Nc1ccc([Se][Se]c2ccc(NC(=O)OCc3ccccc3)cc2)cc1)OCc1ccccc1 | 5.2 | 38.6 | 74.5 | 1.8 | 69 | 35.4 | 6.4 | 67.9 | 34.6 | 0.1 | 70.4 | 33.5 | 23.8 | 50.9 | 78 | 0.1 | 36.2 | 5.8 | 0.01 | 58.5 | TGI [4]: 17.3 µM; inhibition (INH) [5]: 7.4% |
| N#C[Se]c1ccc(NC(=O)Oc2ccc(Cl)cc2)cc1 | 6 | 26.3 | 63.6 | 11.8 | 68.7 | 40.3 | 18.3 | 71.8 | 45.1 | 6.4 | 57.9 | 18.7 | 13.8 | 41.4 | 69 | 5.6 | 59.8 | 19.9 | 9.3 | 68.7 | TGI [4]: 38 µM; inhibition (INH) [6]: > 25%; Activity [7]: 37.6 µg/µL |
| N#C[Se]c1ccc(NC(=O)OCC2c3ccccc3-c3ccccc32)cc1 | 7.6 | 34.6 | 67 | 15.5 | 70.2 | 42.8 | 7.5 | 66.7 | 34.2 | 2 | 70 | 34.3 | 23.8 | 48.4 | 73 | 5.5 | 62.5 | 25.8 | 7.9 | 68.2 | TGI [4]: 38.4 µM; inhibition (INH) [5]: > 25%; Activity [7]: 7.02 µg/µL |
| Cc1ccc(OC(=O)Nc2ccc([Se][Se]c3ccc(NC(=O)Oc4ccc(C)cc4)cc3)cc2)cc1 | 6.9 | 37.7 | 74 | 7.9 | 70.9 | 39.4 | 21.4 | 75.6 | 48.5 | 4.4 | 64.8 | 28.2 | 24.9 | 57 | 89.1 | 3.5 | 37.2 | 7.6 | 0.7 | 61.8 | TGI [4]: 19.2 µM; inhibition (INH) [5]: > 50% |
| CCCOC(=O)Nc1ccc([Se]C#N)cc1 | 8 | 34.4 | 67.5 | 28.4 | 75.4 | 51.9 | 9.3 | 68.8 | 38.4 | 21.1 | 73.8 | 47.4 | 28.9 | 51.9 | 74.9 | 3.7 | 50.9 | 9.1 | 19.2 | 73.5 | TGI [4]: 46.3 µM; Activity [7]: 6.27 µg/µL |
| N#C[Se]c1ccc(NC(=O)Oc2ccc(F)cc2)cc1 | 8.3 | 33.3 | 65.7 | 8.8 | 66.5 | 37.6 | 12.6 | 71.1 | 41.9 | 11.8 | 69 | 40.4 | 25 | 48.4 | 71.9 | 6.9 | 64.4 | 29.5 | 19.8 | 71.4 | TGI [4]: 45.6 µM; inhibition (INH) [6]: > 25%; Activity [7]: 20.8 µg/µL |
